Values after ≈ are worked out from the molar mass of the structure shown. Active and inactive are the calls of the source. The rule behind the calls is not given here.
Tests used:
Huh-7 [1] = assay: Cytotoxicity against human HuH7 cells up to 100 ug/ml by XTT assay; type: cell-based
[2] = Cytotoxicity against human HuH7 cells by [3H]thymidine incorporation assay; type: cell-based, Huh-7
Mycobacterium avium [3] = assay: Antimycobacterial activity against Mycobacterium avium ATCC 25291 assessed as growth inhibition at 100 ug/ml by microplate alamar blue assay; type: functional, Mycobacterium avium subsp. avium ATCC 25291; conditions: read-out: GI
Method in brief: (§1)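 Strains obtained from ATCC. Tested by microplate alamar blue assay. Compounds made up as 10 mg/mL DMSO stocks, then serially diluted in 7H9GC medium. Final test concentrations were 100, 50, 25, 10, 5, 1 and 0.5, each in triplicate. Experiments were run twice, and mean percent growth inhibition is reported.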

[4] = system: Mycobacterium tuberculosis; assay: Antimycobacterial activity against Mycobacterium tuberculosis H37Ra assessed as growth inhibition at 0.5 to 100 ug/ml by microplate alamar blue assay; type: functional, organism-based; method in brief: as §1
Huh-7 [5] = assay: Cytotoxicity against human HuH7 cells up to 100 ug/ml by [3H]thymidine incorporation assay; type: cell-based
[6] = Cytotoxicity against human HuH7 cells by XTT assay; type: cell-based, Huh-7
Mycobacterium avium [7] = assay: Antimycobacterial activity against Mycobacterium avium ATCC 25291 assessed as growth inhibition at 0.5 to 100 ug/ml by microplate alamar blue assay; type: functional; conditions: Mycobacterium avium subsp. avium ATCC 25291
Method in brief: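 M. avium ATCC 25291 (ATCC stock) in 7H9GC medium, microplate alamar blue read-out. Compounds dissolved in DMSO at 10 mg/mL (stock), diluted in medium to final 100, 50, 25, 10, 5, 1 and 0.5 µg/mL, each in triplicate. Two independent experiments; mean percent growth inhibition reported, SD within 10% of mean.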

[8] = system: Mycobacterium tuberculosis; assay: Antimycobacterial activity against Mycobacterium tuberculosis H37Ra assessed as growth inhibition at 100 ug/ml by microplate alamar blue assay; type: functional; conditions: read-out: GI; method in brief: as §1
[9] = system: Mycobacterium tuberculosis; assay: Antimycobacterial activity against Mycobacterium tuberculosis H37Ra assessed as growth inhibition at 10 ug/ml by microplate alamar blue assay; type: functional; conditions: read-out: GI; method in brief: as §1
[10] = system: Mycobacterium tuberculosis; assay: Antimycobacterial activity against Mycobacterium tuberculosis H37Ra assessed as growth inhibition at 50 ug/ml by microplate alamar blue assay; type: functional; conditions: read-out: GI; method in brief: as §1
[11] = system: Mycobacterium tuberculosis; assay: Antimycobacterial activity against Mycobacterium tuberculosis H37Ra by microplate alamar blue assay; type: functional
Mycobacterium avium [12] = assay: Antimycobacterial activity against Mycobacterium avium ATCC 25291 by microplate alamar blue assay; type: functional, Mycobacterium avium subsp. avium ATCC 25291
Mycobacterium avium [13] = assay: Antimycobacterial activity against Mycobacterium avium ATCC 25291 assessed as growth inhibition at 50 ug/ml by microplate alamar blue assay; type: functional, Mycobacterium avium subsp. avium ATCC 25291; conditions: read-out: GI; method in brief: as §1
Mycobacterium avium [14] = assay: Antimycobacterial activity against Mycobacterium avium ATCC 25291 assessed as growth inhibition at 10 ug/ml by microplate alamar blue assay; type: functional, Mycobacterium avium subsp. avium ATCC 25291; conditions: read-out: GI; method in brief: as §1
[15] = system: Mycobacterium tuberculosis; assay: Antimycobacterial activity against Mycobacterium tuberculosis H37Ra assessed as growth inhibition at 0.5 to 1 ug/ml by microplate alamar blue assay; type: functional; method in brief: as §1
Mycobacterium avium [16] = assay: Antimycobacterial activity against Mycobacterium avium ATCC 25291 assessed as growth inhibition at 2 ug/ml by microplate alamar blue assay; type: functional, Mycobacterium avium subsp. avium ATCC 25291; conditions: read-out: GI
[17] = system: Mycobacterium tuberculosis; assay: Antimycobacterial activity against Mycobacterium tuberculosis H37Ra assessed as growth inhibition at 15 to 20 ug/ml by microplate alamar blue assay; type: functional
[18] = system: Mycobacterium tuberculosis; assay: Antimycobacterial activity against Mycobacterium tuberculosis H37Ra assessed as growth inhibition at 5 ug/ml by microplate alamar blue assay; type: functional; conditions: read-out: GI; method in brief: as §1

| SMILES | Activity (Huh-7 [1]) | CC50 [2] [µg/mL] | growth inhibition (GI) [4] | Activity (Huh-7 [5]) | CC50 [6] [µg/mL] | growth inhibition (GI) (Mycobacterium avium [7]) | further results |
| --- | --- | --- | --- | --- | --- | --- | --- |
| O=c1[nH]c(=O)n([C@H]2C[C@H](F)[C@@H](CO)O2)cc1C(F)(F)F | Non-toxic | > 100 | inactive | Non-toxic | > 100 | – | inhibition of growth at 100 µg/mL (Mycobacterium avium [3]): 25% |
| CCc1cn([C@H]2CC[C@@H](CO)O2)c(=O)[nH]c1=O | Non-toxic | > 100 | inactive | Non-toxic | > 100 | inactive | – |
| [N-]=[N+]=N[C@H]1C[C@H](n2cc(F)c(=O)[nH]c2=O)O[C@@H]1CO | Non-toxic | > 100 | inactive | Non-toxic | > 100 | inactive | – |
| CCc1cn([C@H]2C[C@H](N=[N+]=[N-])[C@@H](CO)O2)c(=O)[nH]c1=O | Non-toxic | > 100 | – | Non-toxic | > 100 | – | inhibition of growth at 100 µg/mL [8]: 60%; inhibition of growth at 100 µg/mL (Mycobacterium avium [3]): 100%; inhibition of growth at 10 µg/mL [9]: 50%; inhibition of growth at 50 µg/mL [10]: 60%; MIC50 [11]: 10 µg/mL (≈ 35.6 µM); MIC50 (Mycobacterium avium [12]): 10 µg/mL (≈ 35.6 µM); inhibition of growth at 50 µg/mL (Mycobacterium avium [13]): 60%; inhibition of growth at 10 µg/mL (Mycobacterium avium [14]): 50% |
| [N-]=[N+]=N[C@H]1C[C@H](n2cc(Cl)c(=O)[nH]c2=O)O[C@@H]1CO | Non-toxic | > 100 | – | Non-toxic | > 100 | inactive | inhibition of growth at 100 µg/mL [8]: 50% |
| Cc1cn([C@H]2C[C@H](N)[C@@H](CO)O2)c(=O)[nH]c1=O [3-AMINO- 3-DEOXYTHYMIDINE] | Non-toxic | > 100 | inactive | Non-toxic | > 100 | inactive | – |
| CO[C@H]1/C=C/O[C@@]2(C)Oc3c(C)c(O)c4c(O)c(c(/C=N/N5CCN(C)CC5)c(O)c4c3C2=O)NC(=O)/C(C)=C\C=C\[C@H](C)[C@H](O)[C@@H](C)[C@@H](O)[C@@H](C)[C@H](OC(C)=O)[C@@H]1C [RIFAMPIN] | – | – | – | – | – | – | growth inhibition (GI) [15]: 100%; inhibition of growth at 2 µg/mL (Mycobacterium avium [16]): 90% |
| CCc1cn([C@H]2C[C@H](F)[C@@H](CO)O2)c(=O)[nH]c1=O | Non-toxic | > 100 | inactive | Non-toxic | > 100 | inactive | – |
| [N-]=[N+]=N[C@H]1C[C@H](n2cc(Br)c(=O)[nH]c2=O)O[C@@H]1CO | Non-toxic | > 100 | – | Non-toxic | > 100 | inactive | inhibition of growth at 100 µg/mL [8]: 30% |
| CC[C@H]1OC(=O)[C@H](C)[C@@H](O[C@H]2C[C@@](C)(OC)[C@@H](O)[C@H](C)O2)[C@H](C)[C@@H](O[C@@H]2O[C@H](C)C[C@H](N(C)C)[C@H]2O)[C@](C)(OC)C[C@@H](C)C(=O)[C@H](C)[C@@H](O)[C@]1(C)O [CLARITHROMYCIN] | – | – | – | – | – | – | inhibition of growth at 2 µg/mL (Mycobacterium avium [16]): 100% |
| CCc1cn([C@H]2C[C@H](I)[C@@H](CO)O2)c(=O)[nH]c1=O | Non-toxic | > 100 | inactive | Non-toxic | > 100 | inactive | – |
| CCc1cn([C@H]2C[C@@H](O)[C@@H](CO)O2)c(=O)[nH]c1=O | Non-toxic | > 100 | inactive | Non-toxic | > 100 | inactive | – |
| N[C@@H]1CONC1=O [CYCLOSERINE] | – | – | – | – | – | – | growth inhibition (GI) [17]: 80%; inhibition of growth at 100 µg/mL (Mycobacterium avium [3]): 100%; inhibition of growth at 5 µg/mL [18]: 50%; inhibition of growth at 10 µg/mL [9]: 60%; inhibition of growth at 50 µg/mL [10]: 100%; MIC50 [11]: 5 µg/mL (≈ 49 µM); inhibition of growth at 50 µg/mL (Mycobacterium avium [13]): 100%; inhibition of growth at 10 µg/mL (Mycobacterium avium [14]): 15% |
